ChEMBL document CHEMBL5104202, “Structure-Uptake Relationship Studies of Oxazolidinones in Gram-Negative ESKAPE Pathogens” (J Med Chem, 2022)
≈ marks a conversion by molar mass, not a printed value.

Tests used:
Klebsiella pneumoniae [1] = assay: Antibacterial activity against multidrug resistant Klebsiella pneumoniae ATCC43816 assessed as inhibition of bacterial growth incubated for 24 hrs in M9-MOPS medium by twofold serial dilution method; assay type: functional
Klebsiella pneumoniae [2] = assay: Antibacterial activity against multidrug resistant Klebsiella pneumoniae ATCC43816 assessed as inhibition of bacterial growth incubated for 24 hrs in MHI medium by twofold serial dilution method; assay type: functional
Klebsiella aerogenes = assay: Antibacterial activity against multidrug resistant Klebsiella aerogenes ATCC13048 assessed as inhibition of bacterial growth incubated for 24 hrs in M9-MOPS medium by twofold serial dilution method; assay type: functional
Klebsiella pneumoniae [3] = assay: Antibacterial activity against multidrug resistant Klebsiella pneumoniae ATCC13883 assessed as inhibition of bacterial growth incubated for 24 hrs in M9-MOPS medium by twofold serial dilution method; assay type: functional
Klebsiella pneumoniae [4] = assay: Antibacterial activity against multidrug resistant Klebsiella pneumoniae ATCC13883 assessed as inhibition of bacterial growth incubated for 24 hrs in MHI medium by twofold serial dilution method; assay type: functional
Pseudomonas aeruginosa [5] = assay: Antibacterial activity against multidrug resistant Pseudomonas aeruginosa BAA 2109 assessed as inhibition of bacterial growth incubated for 24 hrs in […] medium by twofold serial dilution method; assay type: functional
Pseudomonas aeruginosa [6] = assay: Antibacterial activity against multidrug resistant Pseudomonas aeruginosa BAA 2109 assessed as inhibition of bacterial growth incubated for 24 hrs in MHI medium by twofold serial dilution method; assay type: functional
Pseudomonas aeruginosa [7] = assay: Antibacterial activity against multidrug resistant Pseudomonas aeruginosa BAA 2108 assessed as inhibition of bacterial growth incubated for 24 hrs in M9-MOPS medium by twofold serial dilution method; assay type: functional
Pseudomonas aeruginosa [8] = assay: Antibacterial activity against multidrug resistant Pseudomonas aeruginosa BAA 2108 assessed as inhibition of bacterial growth incubated for 24 hrs in MHI medium by twofold serial dilution method; assay type: functional
Acinetobacter baumannii [9] = assay: Antibacterial activity against multidrug resistant Acinetobacter baumannii Ab5075 assessed as inhibition of bacterial growth incubated for 24 hrs in M9-MOPS medium by twofold serial dilution method; assay type: functional
Acinetobacter baumannii [10] = assay: Antibacterial activity against multidrug resistant Acinetobacter baumannii Ab5075 assessed as inhibition of bacterial growth incubated for 24 hrs in MHI medium by twofold serial dilution method; assay type: functional
Acinetobacter baumannii [11] = assay: Antibacterial activity against multidrug resistant Acinetobacter baumannii AYE assessed as inhibition of bacterial growth incubated for 24 hrs in M9-MOPS medium by twofold serial dilution method; assay type: functional
Acinetobacter baumannii [12] = assay: Antibacterial activity against multidrug resistant Acinetobacter baumannii AYE assessed as inhibition of bacterial growth incubated for 24 hrs in MHI medium by twofold serial dilution method; assay type: functional
Acinetobacter baumannii [13] = assay: Antibacterial activity against efflux pump lacking Acinetobacter baumannii assessed as inhibition of bacterial growth; assay type: functional, organism-based
Acinetobacter baumannii [14] = assay: Antibacterial activity against efflux pump lacking/recombinant OM pore producing Acinetobacter baumannii assessed as inhibition of bacterial growth; assay type: functional, organism-based
Acinetobacter baumannii [15] = assay: Antibacterial activity against recombinant OM pore producing Acinetobacter baumannii assessed as inhibition of bacterial growth; assay type: functional, organism-based
Acinetobacter baumannii [16] = assay: Antibacterial activity against wild type Acinetobacter baumannii assessed as inhibition of bacterial growth; assay type: functional, organism-based
Escherichia coli [17] = assay: Antibacterial activity against wild type Escherichia coli assessed as inhibition of bacterial growth; assay type: functional, organism-based
Escherichia coli [18] = assay: Antibacterial activity against recombinant OM pore producing Escherichia coli assessed as inhibition of bacterial growth; assay type: functional, organism-based
Escherichia coli [19] = assay: Antibacterial activity against efflux pump lacking Escherichia coli assessed as inhibition of bacterial growth; assay type: functional, organism-based
Escherichia coli [20] = assay: Antibacterial activity against efflux pump lacking/recombinant OM pore producing Escherichia coli assessed as inhibition of bacterial growth; assay type: functional, organism-based
Pseudomonas aeruginosa [21] = assay: Antibacterial activity against wild type Pseudomonas aeruginosa assessed as inhibition of bacterial growth; assay type: functional, organism-based
Pseudomonas aeruginosa [22] = assay: Antibacterial activity against recombinant OM pore producing Pseudomonas aeruginosa assessed as inhibition of bacterial growth; assay type: functional, organism-based
Pseudomonas aeruginosa [23] = assay: Antibacterial activity against efflux pump lacking Pseudomonas aeruginosa assessed as inhibition of bacterial growth; assay type: functional, organism-based
Pseudomonas aeruginosa [24] = assay: Antibacterial activity against efflux pump lacking/recombinant OM pore producing Pseudomonas aeruginosa assessed as inhibition of bacterial growth; assay type: functional, organism-based
Klebsiella pneumoniae [25] = assay: Antibacterial activity against multidrug resistant Klebsiella pneumoniae ATCC43816 assessed as inhibition of bacterial growth incubated for 24 hrs in MHI medium by twofold serial dilution method; conditions: ATCC43816, 24 h
Acinetobacter baumannii [26] = assay: Antibacterial activity against efflux pump lacking/recombinant OM pore producing Acinetobacter baumannii incubated for 24 hrs by twofold serial dilution method; assay type: functional
Procedure, shortened: (§1)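 MICs by twofold serial dilution in 96-well plates from 10 mM DMSO stocks. Cultures grown in the indicated media; for E. coli, A. baumannii and P. aeruginosa, inducers were 0.1% arabinose, 1% arabinose and 0.1 mM IPTG respectively.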

Escherichia coli [27] = assay: Antibacterial activity against efflux pump lacking/recombinant OM pore producing Escherichia coli incubated for 24 hrs by twofold serial dilution method; assay type: functional
Procedure, shortened: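 E. coli efflux-knockout/hyperporinated strain grown in M9 medium with 50 mM MOPS (pH 7.2) and 0.2% xylose. OM pore induced with 0.1% arabinose. Compounds come from 10 mM DMSO stocks and are twofold serially diluted in 96-well plates.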

Pseudomonas aeruginosa [28] = assay: Antibacterial activity against efflux pump lacking/recombinant OM pore producing Pseudomonas aeruginosa incubated for 24 hrs by twofold serial dilution method; assay type: functional; procedure, shortened: as §1
Escherichia coli [29] = assay: Antibacterial activity against Escherichia coli SQ110 DTC G2032A incubated for 24 hrs by twofold serial dilution method; assay type: functional
Procedure, shortened: (§2)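 E. coli SQDTC (TolC-deficient, single rRNA operon) carrying LZD-resistant 23S rRNA substitutions. Compounds come from 10 mM DMSO stocks and are twofold serially diluted in 96-well plates.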

Staphylococcus aureus = assay: Antibacterial activity against Staphylococcus aureus ATCC 25923 incubated for 24 hrs by twofold serial dilution method; assay type: functional; procedure, shortened: as §1
Escherichia coli [30] = assay: Antibacterial activity against Escherichia coli SQ110 DTC incubated for 24 hrs by twofold serial dilution method; assay type: functional; procedure, shortened: as §1
Escherichia coli [31] = assay: Antibacterial activity against Escherichia coli SQ110 incubated for 24 hrs by twofold serial dilution method; assay type: functional; procedure, shortened: as §1
Escherichia coli [32] = assay: Antibacterial activity against Escherichia coli SQ110 DTC C2610A incubated for 24 hrs by twofold serial dilution method; assay type: functional; procedure, shortened: as §2

| SMILES | IC50 (Acinetobacter baumannii [13]) [µM] | IC50 (Acinetobacter baumannii [14]) [µM] | IC50 (Acinetobacter baumannii [15]) [µM] | IC50 (Acinetobacter baumannii [16]) [µM] | IC50 (Escherichia coli [17]) [µM] | IC50 (Escherichia coli [18]) [µM] | IC50 (Escherichia coli [19]) [µM] | IC50 (Escherichia coli [20]) [µM] | IC50 (Pseudomonas aeruginosa [21]) [µM] | IC50 (Pseudomonas aeruginosa [22]) [µM] | IC50 (Pseudomonas aeruginosa [23]) [µM] | IC50 (Pseudomonas aeruginosa [24]) [µM] | MIC (Acinetobacter baumannii [26]) [µM] | MIC (Escherichia coli [27]) [µM] | MIC (Pseudomonas aeruginosa [28]) [µM] | MIC (Escherichia coli [29]) [µM] | MIC (Staphylococcus aureus) [µM] | MIC (Escherichia coli [30]) [µM] | MIC (Escherichia coli [31]) [µM] | MIC (Escherichia coli [32]) [µM] | also measured |
| --- | --- | --- | --- | --- | --- | --- | --- | --- | --- | --- | --- | --- | --- | --- | --- | --- | --- | --- | --- | --- | --- |
| O=C1O[C@@H](CO)CN1c1ccc(-c2cccc(CO)c2)c(F)c1 | 5.4 | 7.6 | 10.8 | 45.8 | 66.9 | 1.5 | 1.5 | 2 | > 100 | > 100 | 15.5 | 13 | – | – | – | – | – | – | – | – | MIC (Klebsiella pneumoniae [1]): > 200 µM; MIC (Klebsiella pneumoniae [2]): > 200 µM; MIC (Klebsiella aerogenes): > 200 µM; MIC (Klebsiella pneumoniae [3]): 200 µM (≈ 63.5 µg/mL); MIC (Klebsiella pneumoniae [4]): > 200 µM; MIC (Pseudomonas aeruginosa [5]): > 200 µM; MIC (Pseudomonas aeruginosa [6]): > 200 µM; MIC (Pseudomonas aeruginosa [7]): > 200 µM; MIC (Pseudomonas aeruginosa [8]): > 200 µM; MIC (Acinetobacter baumannii [9]): 200 µM (≈ 63.5 µg/mL); MIC (Acinetobacter baumannii [10]): > 200 µM; MIC (Acinetobacter baumannii [11]): 200 µM (≈ 63.5 µg/mL); MIC (Acinetobacter baumannii [12]): > 200 µM; MIC (Klebsiella pneumoniae [25]): > 200 µM |
| O=C1O[C@@H](CO)CN1c1ccc(-c2ccc(CO)cc2)c(F)c1 | 4.4 | 4.6 | 5.7 | 45.3 | 67.9 | 17.6 | 3.9 | 3.7 | > 100 | > 100 | 5.3 | 5.5 | 12.5 | 25 | 6.25 | 50 (≈ 15.9 µg/mL) | 1.56 (≈ 0.495 µg/mL) | 12.5 (≈ 3.97 µg/mL) | > 100 | 25 (≈ 7.93 µg/mL) | – |
| C[n+]1ccc(-c2ccc(N3C[C@H](CO)OC3=O)cc2F)cc1 | 23.3 | 13.8 | 13.8 | 59.4 | 13.5 | 12.3 | 10 | 11 | > 100 | 59.7 | 48.8 | 9.4 | > 100 | > 100 | > 100 | > 100 | > 100 | 50 | 100 | 100 | – |
| O=C1O[C@@H](CO)CN1c1ccc(-c2cccnc2)c(F)c1 | 4.3 | 4.3 | 19 | 19 | > 100 | 14.5 | 2.8 | 3.2 | > 100 | 75.3 | 4.7 | 6 | 12.5 | 25 | 6.25 | 50 (≈ 14.4 µg/mL) | 1.56 (≈ 0.45 µg/mL) | 12.5 (≈ 3.6 µg/mL) | > 100 | 25 (≈ 7.21 µg/mL) | MIC (Klebsiella pneumoniae [1]): > 200 µM; MIC (Klebsiella pneumoniae [2]): > 200 µM; MIC (Klebsiella aerogenes): 200 µM (≈ 57.7 µg/mL); MIC (Klebsiella pneumoniae [3]): 200 µM (≈ 57.7 µg/mL); MIC (Klebsiella pneumoniae [4]): > 200 µM; MIC (Pseudomonas aeruginosa [5]): > 200 µM; MIC (Pseudomonas aeruginosa [6]): > 200 µM; MIC (Pseudomonas aeruginosa [7]): > 200 µM; MIC (Pseudomonas aeruginosa [8]): > 200 µM; MIC (Acinetobacter baumannii [9]): 100 µM (≈ 28.8 µg/mL); MIC (Acinetobacter baumannii [10]): > 200 µM; MIC (Acinetobacter baumannii [11]): 100 µM (≈ 28.8 µg/mL); MIC (Acinetobacter baumannii [12]): > 200 µM; MIC (Klebsiella pneumoniae [25]): > 200 µM |
| O=C(O)c1ccc(-c2ccc(N3C[C@H](CO)OC3=O)cc2F)cc1 | 12.8 | 10.2 | 55.5 | > 100 | > 100 | > 100 | 54 | 2.6 | > 100 | > 100 | > 100 | 8.9 | 50 | 12.5 | > 100 | 50 (≈ 16.6 µg/mL) | 6.25 (≈ 2.07 µg/mL) | 25 (≈ 8.28 µg/mL) | > 100 | 25 (≈ 8.28 µg/mL) | – |
| Nc1ncc(-c2ccc(N3C[C@H](CO)OC3=O)cc2F)cn1 | 53 | 53 | > 100 | > 100 | > 100 | 2 | 5.9 | 1.5 | > 100 | > 100 | > 100 | 33 | 50 | > 100 | 12.5 | 100 (≈ 30.4 µg/mL) | 6.25 (≈ 1.9 µg/mL) | 25 (≈ 7.61 µg/mL) | > 100 | 50 (≈ 15.2 µg/mL) | – |
| O=C1O[C@@H](CO)CN1c1ccc(-c2ccc(C(F)(F)F)cc2)c(F)c1 | 8 | 3.9 | 41.1 | > 100 | 88.8 | 35.3 | 4.1 | 2.9 | > 100 | > 100 | 8 | 1.4 | 6.25 | > 100 | > 100 | > 100 | 3.12 (≈ 1.11 µg/mL) | 25 (≈ 8.88 µg/mL) | 100 (≈ 35.5 µg/mL) | > 100 | – |
